In test [1] the test system is MCF7. Kind of test: Antiproliferative activity against human MCF7 cells expressing estrogen receptor after 72 hrs by MTT assay. The note with it: MCF7, 72 h. The class given is functional, cell-based. On the technique in general: Formazan colour is commonly taken as a measure of viable cells.
Test [2] concerns MDA-MB-231. In words: Antiproliferative activity against estrogen receptor deficient human MDA-MB-231 cells after 72 hrs by MTT assay. The format is functional, cell-based. The note with it: MDA-MB-231, 72 h. An outline of the steps:
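MCF-7 grown in Eagle's MEM with 10% FBS, 2 mM L-glutamine, penicillin/streptomycin and 1% non-essential amino acids; MDA-MB-231 grown in DMEM with 10% FBS, 2 mM L-glutamine and penicillin/streptomycin. Seeded at 2.5 × 10⁴ cells/mL, 24 h at 37 °C. Ethanol-stock compound, 1 nM–100 μM, 72 h, ethanol 1% v/v vehicle. MTT at 1 mg/mL final, 2 h dark, 37 °C, DMSO solubilised. Viability vs untreated control. IC50 is mean of three experiments in triplicate.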

Test [3] deals with MCF7. In words: Cytotoxicity against human MCF7 cells expressing estrogen receptor assessed as LDH release at 10 uM. The format is functional. The essentials: (§1)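 After compound treatment, LDH was measured with a commercial LDH kit. Result is % cell lysis at 10 μM compound.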
A general note: LDH leaks from cells whose membrane has failed.

The subject of test [4] is MDA-MB-231. Kind of test: Cytotoxicity against estrogen receptor deficient human MDA-MB-231 cells assessed as LDH release at 10 uM. The class given is functional. An outline of the steps: as §1

Here are results for 21 molecules from ChEMBL document CHEMBL1629485, “Lead identification of conformationally restricted β-lactam type combretastatin analogues: synthesis, antiproliferative activity and tubulin targeting effects” (Eur J Med Chem, 2010).

The IC50 is the concentration that inhibits the measured activity by half.

Take `COc1cc(C2CC(=O)N2c2cc(OC)c(OC)c(OC)c2)cc(OC)c1OC` (configuration not stated): the IC50 with MCF7 [1] came out at 168000 nM; with MDA-MB-231 [2] it was 94400 nM. For the same molecule, the Activity with MCF7 [3] amounted to 1.9%; with MDA-MB-231 [4], 0%.
On the same counts, the results for `COc1ccc(C2CC(=O)N2c2cc(OC)c(OC)c(OC)c2)cc1OC` (configuration not stated) are 1640 nM, 970 nM, 5% and 15%.
Consider `COc1ccc(N2C(=O)C(C)(C)C2c2cc(OC)c(OC)c(OC)c2)cc1O` (configuration not stated), for which the IC50 was found to be 4040 nM in the test with MCF7 [1] and 3190 nM in the test on MDA-MB-231 [2]. The Activity is given as 11.5% in the test on MCF7 [3] and 12.1% with MDA-MB-231 [4].
On the same counts, the results for `COc1ccc(C2N(c3cc(OC)c(OC)c(OC)c3)C(=O)C2(C)C)cc1` (configuration not stated) are 265 nM, 1150 nM, 12% and 16%.
On the same counts, the results for `COc1cc(N2C(=O)CC2c2ccc(OC)c(OC)c2OC)cc(OC)c1OC` (configuration not stated) are 310 nM, 2830 nM, 8% and 9%.
For `COc1ccc(N2C(=O)C(C)C2c2cc(OC)c(OC)c(OC)c2)cc1O` (configuration not stated), the IC50 with MCF7 [1] is 2960 nM; with MDA-MB-231 [2], 13000 nM. The Activity with MCF7 [3] stood at 17%; with MDA-MB-231 [4], 0%.
For `COc1cc(OC)c(C2CC(=O)N2c2cc(OC)c(OC)c(OC)c2)cc1OC` (configuration not stated) the same measures were 63700 nM, 38500 nM, 2.2% and 0%.
On the same counts, the results for `COc1ccc(C2CC(=O)N2c2cc(OC)c(OC)c(OC)c2)cc1` (configuration not stated) are 39 nM, 210 nM, 1.5% and 1.1%.
On the same counts, the results for `COc1ccc(C2N(c3cc(OC)c(OC)c(OC)c3)C(=O)C2(C)C)cc1OC` (configuration not stated) are 344 nM, 1460 nM, 14% and 12%.
On to `COc1cc(N2C(=O)CC2c2cccs2)cc(OC)c1OC` (configuration not stated), for which the values for the IC50 with MCF7 [1] and with MDA-MB-231 [2] were 21600 nM and 34500 nM, respectively. Besides, the results for the Activity in the test with MCF7 [3] and in the test on MDA-MB-231 [4] were 20% and 15%, respectively.
Regarding `COc1ccc(C2N(c3cc(OC)c(OC)c(OC)c3)C(=O)C2(C)C)cc1O` (configuration not stated), the IC50 is 130 nM in the test on MCF7 [1] and 1670 nM in the test with MDA-MB-231 [2]. Further, the Activity is listed as 12% in the test with MCF7 [3] and 20% in the test with MDA-MB-231 [4].
On the same counts, the results for `COc1ccc2cc(C3CC(=O)N3c3cc(OC)c(OC)c(OC)c3)ccc2c1` (configuration not stated) are 1510 nM, 13200 nM, 13.5% and 18%.
For `COc1ccc(N2C(=O)CC2c2cc(OC)c(OC)c(OC)c2)cc1O` (configuration not stated) the same measures were 250 nM, 270 nM, 2.3% and 6.6%.
For `COc1ccc(C2CC(=S)N2c2cc(OC)c(OC)c(OC)c2)cc1` (configuration not stated) the same measures were 1120 nM, 4500 nM, 16% and 3%.
In the case of `COc1cc(N2C(=O)CC2c2ccc(F)cc2)cc(OC)c1OC` (configuration not stated), the half-inhibitory concentration (IC50) in the test on MCF7 [1] and in the test on MDA-MB-231 [2] was 26000 nM in each case. Moreover, the Activity with MCF7 [3] amounted to 0%; in the test on MDA-MB-231 [4], 6.3%.
As to `COc1ccc(C2C(C)C(=O)N2c2cc(OC)c(OC)c(OC)c2)cc1` (configuration not stated), the values for the IC50 with MCF7 [1] and with MDA-MB-231 [2] were 47 nM and 127 nM, respectively. Besides, the Activity in the test with MCF7 [3] stood at 5.7%; with MDA-MB-231 [4], 4.5%.
For `COc1ccc(C2C(C)C(=S)N2c2cc(OC)c(OC)c(OC)c2)cc1` (configuration not stated) the same measures were 890 nM, 9260 nM, 3.2% and 5.1%.
For `COc1ccc(C2C(C)C(=O)N2c2cc(OC)c(OC)c(OC)c2)cc1O` (configuration not stated) the same measures were 10 nM, 47 nM, 15% and 25%.
Turning to `COc1ccc(/C=C\c2cc(OC)c(OC)c(OC)c2)cc1O` [COMBRETASTATIN A4], the values for the Activity with MCF7 [3] and in the test on MDA-MB-231 [4] were 5.6% and 4.3%, respectively.
As for `COc1ccc(C2C(C)C(=O)N2c2cc(OC)c(OC)c(OC)c2)cc1OC` (configuration not stated), the values for the IC50 with MCF7 [1] and in the test on MDA-MB-231 [2] were 2960 nM and 8840 nM, respectively. In addition, the Activity with MCF7 [3] was 7.5%; with MDA-MB-231 [4], 6.1%.
On the same counts, the results for `COc1ccc(C2N(c3cc(OC)c(OC)c(OC)c3)C(=S)C2(C)C)cc1` (configuration not stated) are 350 nM, 1330 nM, 5.5% and 8%.
